From ChEMBL document CHEMBL2390839, “Di-alkylated paromomycin derivatives: targeting the membranes of gram positive pathogens that cause skin infections” (Bioorg Med Chem, 2013)
In brackets after ≈: the same amount, converted by molar mass. Activity calls are given as the source filed them. The rule behind the calls is not given here. Non-standard residues stand in square brackets, D forms with d. Residues, ends and D or L forms follow the SMILES beside them. *: point of attachment. NHCH2CH2OH = OCCN*; For = O=C*

Key:
[1] = Hemolytic activity in rat RBC assessed as hemoglobin release at 2 ug/mL after 1 hr by microplate reader analysis relative to control; assay type: ADME, cell-based, Erythrocyte; conditions: red blood cells (RBC), read-out: Activity
Procedure, shortened: (§1)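 Rat RBCs (2% w/w) incubated 1 h at 37 °C, 5% CO2 with twofold dilutions starting at 256 µg/mL. PBS served as negative control and 1% w/v Triton X100 as the 100% lysis control. After centrifugation (2000 rpm, 10 min), supernatant absorbance read at 550 nm. Hemoglobin release expressed as % of Triton. Triplicates, with blood from at least two rats.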

[2] = Hemolytic activity in rat RBC assessed as hemoglobin release at 64 ug/mL after 1 hr by microplate reader analysis; assay type: ADME, cell-based; conditions: erythrocyte; procedure, shortened: as §1
[3] = Hemolytic activity in rat RBC assessed as hemoglobin release at 256 ug/mL after 1 hr by microplate reader analysis relative to control; assay type: ADME, cell-based, Erythrocyte; conditions: red blood cells (RBC), read-out: Activity
Procedure, shortened: (§2)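 Rat RBCs (2% w/w) were exposed to compound for 1 h at 37 °C, 5% CO2, using twofold dilutions from 256 µg/mL. PBS served as the negative control and 1% w/v Triton X-100 as the 100% lysis control. After centrifugation (2000 rpm, 10 min), supernatant absorbance was read at 550 nm and expressed as % hemoglobin release relative to Triton. Assays were run in triplicate, averaged over blood from at least two rats.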

Streptococcus pyogenes [4] = assay: Antibacterial activity against Streptococcus pyogenes serotype T5 assessed as growth inhibition after 24 hrs by MTT assay; assay type: functional; conditions: serotype T5, 24 h
Procedure, shortened: (§3)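 Starter cultures were grown 24 h at 37 °C, 5% CO2, aerobic, then diluted in fresh medium to OD600 0.004. Twofold serial dilutions started at 64 µg/mL. After 24 h of incubation, MTT (1 mg/mL solution) was added and plates were incubated 2 h more at 37 °C. MIC was taken as the lowest concentration with no growth. Two independent experiments were run, each in triplicate.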

Streptococcus pyogenes [5] = assay: Antibacterial activity against glossy colony producing Streptococcus pyogenes assessed as growth inhibition after 24 hrs by MTT assay; assay type: functional; procedure, shortened: as §3
Streptococcus pyogenes [6] = assay: Antibacterial activity against Streptococcus pyogenes JRS75 assessed as growth inhibition after 24 hrs by MTT assay; assay type: functional; conditions: JRS75, 24 h; procedure, shortened: as §3
Streptococcus pyogenes [7] = assay: Antibacterial activity against Streptococcus pyogenes serotype M24 assessed as growth inhibition after 24 hrs by MTT assay; assay type: functional; conditions: serotype M24, 24 h; procedure, shortened: as §3
[8] = Antibacterial activity against Streptococcus pyogenes serotype M5 assessed as growth inhibition after 24 hrs by MTT assay; assay type: functional; procedure, shortened: as §3
[9] = Antibacterial activity against Streptococcus pyogenes serotype M3 assessed as growth inhibition after 24 hrs by MTT assay; assay type: functional; procedure, shortened: as §3
[10] = Antibacterial activity against Streptococcus pyogenes serotype M2 assessed as growth inhibition after 24 hrs by MTT assay; assay type: functional; procedure, shortened: as §3
Streptococcus pyogenes [11] = assay: Antibacterial activity against Streptococcus pyogenes serotype M1T1 assessed as growth inhibition after 24 hrs by MTT assay; assay type: functional; conditions: serotype M1T1, 24 h; procedure, shortened: as §3
Streptococcus pyogenes [12] = assay: Antibacterial activity against Streptococcus pyogenes MGAS9429 assessed as growth inhibition after 24 hrs by MTT assay; assay type: functional; conditions: MGAS9429, 24 h; procedure, shortened: as §3
Staphylococcus aureus [13] = assay: Antibacterial activity against Staphylococcus aureus Cowan ATCC 12598 assessed as growth inhibition after 24 hrs by MTT assay; assay type: functional; conditions: Cowan ATCC 12598, 24 h
Procedure, shortened: (§4)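 Starter cultures grown 24 h at 37 °C, 5% CO2, aerobic, then diluted in fresh medium to OD600 0.004. Twofold serial dilutions from 64 µg/mL, 24 h incubation. MTT (1 mg/mL solution) added, then 2 h at 37 °C. MIC = lowest concentration with no visible growth. Two independent experiments, each in triplicate.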

[14] = Antibacterial activity against biofilm-positive Staphylococcus epidermidis RP62A ATCC 35984 assessed as growth inhibition after 24 hrs by MTT assay; assay type: functional; conditions: ATCC 35984, 24 h; procedure, shortened: as §3
[15] = tested on: Staphylococcus epidermidis; assay: Antibacterial activity against biofilm-negative Staphylococcus epidermidis ATCC 12228 assessed as growth inhibition after 24 hrs by MTT assay; assay type: functional; conditions: ATCC 12228, 24 h; procedure, shortened: as §3
Staphylococcus aureus [16] = assay: Antibacterial activity against methicillin-resistant Staphylococcus aureus assessed as growth inhibition after 24 hrs by MTT assay; assay type: functional; procedure, shortened: as §4
Staphylococcus aureus [17] = assay: Antibacterial activity against Staphylococcus aureus NCTC 6571 assessed as growth inhibition after 24 hrs by MTT assay; assay type: functional; conditions: NCTC 6571, 24 h; procedure, shortened: as §4
Streptococcus pyogenes [18] = assay: Ratio of gramicidin D MIC to compound MIC for glossy colony producing Streptococcus pyogenes; assay type: functional
[19] = tested on: Staphylococcus epidermidis; assay: Ratio of gramicidin D MIC to compound MIC for biofilm-negative Staphylococcus epidermidis ATCC 12228; assay type: functional
Staphylococcus aureus [20] = assay: Ratio of gramicidin D MIC to compound MIC for Staphylococcus aureus NCTC 6571; assay type: functional
Streptococcus pyogenes [21] = assay: Ratio of gramicidin D MIC to compound MIC for Streptococcus pyogenes MGAS9429; assay type: functional
Staphylococcus aureus [22] = assay: Ratio of gramicidin D MIC to compound MIC for Staphylococcus aureus Cowan ATCC 12598; assay type: functional
[23] = tested on: Staphylococcus epidermidis; assay: Antibacterial activity against Staphylococcus epidermidis ATCC 12228 assessed as cell surface wrinkling at 1 ug/mL after 1 hr by scanning electron microscopic analysis; assay type: functional, organism-based
Procedure, shortened: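 S. epidermidis ATCC12228 grown 4 h at 37 °C, aerobic, to OD600 0.2. Cells washed in PBS pH 7.4 and resuspended to OD600 1.0. Treated with 1 µg/mL for 1 h at 37 °C, then diluted twofold. Washed, fixed overnight at 4 °C in 2.5% glutaraldehyde/PBS, dehydrated through graded ethanol, vacuum-dried, Pd-Au coated and imaged by SEM. Compared against untreated cells.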

[24] = Hemolytic activity in rat RBC assessed as hemoglobin release at 128 ug/mL after 1 hr by microplate reader analysis; assay type: ADME, cell-based; conditions: erythrocyte; procedure, shortened: as §2
[25] = Hemolytic activity in rat RBC assessed as hemoglobin release at 16 ug/mL after 1 hr by microplate reader analysis relative to control; assay type: ADME, cell-based, Erythrocyte; conditions: red blood cells (RBC), read-out: Activity; procedure, shortened: as §2
[26] = Ratio of gramicidin D activity to compound activity for hemolysis of rat RBC up to 256 ug/mL after 1 hrs; assay type: ADME, cell-based; conditions: erythrocyte
[27] = Hemolytic activity in rat RBC assessed as hemoglobin release at 32 ug/mL after 1 hr by microplate reader analysis relative to control; assay type: ADME, cell-based, Erythrocyte; conditions: red blood cells (RBC), read-out: Activity; procedure, shortened: as §2

Row | SMILES | Activity [2] | hemolysis at 1 h, 256 ug/mL [3] [%] | MIC (Streptococcus pyogenes [4]) [µg/mL] | MIC (Streptococcus pyogenes [5]) [µg/mL] | MIC (Streptococcus pyogenes [6]) [µg/mL] | MIC (Streptococcus pyogenes [7]) [µg/mL] | MIC [8] [µg/mL] | MIC [9] [µg/mL] | MIC [10] [µg/mL] | MIC (Streptococcus pyogenes [11]) [µg/mL] | MIC (Streptococcus pyogenes [12]) [µg/mL] | MIC (Staphylococcus aureus [13]) [µg/mL] | MIC [14] [µg/mL] | MIC [15] [µg/mL] | MIC (Staphylococcus aureus [16]) [µg/mL] | MIC (Staphylococcus aureus [17]) [µg/mL] | Activity [23] | Activity [24] | hemolysis at 1 h, 16 ug/mL [25] [%] | hemolysis at 1 h, 32 ug/mL [27] [%] | further results
1 | CC(C)C[C@@H](NC(=O)[C@H](C)NC(=O)CNC(=O)[C@@H](NC=O)C(C)C)C(=O)N[C@@H](C)C(=O)N[C@@H](C(=O)N[C@H](C(=O)N[C@@H](C(=O)N[C@@H](Cc1c[nH]c2ccccc12)C(=O)N[C@H](CC(C)C)C(=O)N[C@@H](Cc1c[nH]c2ccccc12)C(=O)N[C@H](CC(C)C)C(=O)N[C@@H](Cc1c[nH]c2ccccc12)C(=O)N[C@H](CC(C)C)C(=O)N[C@@H](Cc1c[nH]c2ccccc12)C(=O)NCCO)C(C)C)C(C)C)C(C)C [GRAMICIDIN D] (For-VGA[dL]A[dV]V[dV]W[dL]W[dL]W[dL]W-NHCH2CH2OH) | Toxic | < 60 | 2 (≈ 1.06 µM) | 16 (≈ 8.5 µM) | < 0.5 | < 0.5 | < 0.5 | < 0.5 | < 0.5 | < 0.5 | > 64 | > 64 | 2 (≈ 1.06 µM) | 8 (≈ 4.25 µM) | 64 (≈ 34 µM) | 32 (≈ 17 µM) |  |  |  |  | hemolysis at 1 h, 2 ug/mL [1]: 2.4%
2 | CCCCCCCCSC[C@H]1O[C@H](O[C@H]2[C@H](O[C@@H]3O[C@H](CSCCCCCCCC)[C@@H](O[C@H]4O[C@@H](CN)[C@@H](O)[C@H](O)[C@H]4N)[C@H]3O)[C@@H](O)[C@H](N)C[C@@H]2N)[C@H](N)[C@@H](O)[C@@H]1O |  | 62.5 | 2 (≈ 2.29 µM) | 2 (≈ 2.29 µM) | 2 (≈ 2.29 µM) | 2 (≈ 2.29 µM) | 2 (≈ 2.29 µM) | 2 (≈ 2.29 µM) | 2 (≈ 2.29 µM) | 2 (≈ 2.29 µM) | 4 (≈ 4.59 µM) | 4 (≈ 4.59 µM) | 2 (≈ 2.29 µM) | 2 (≈ 2.29 µM) | 8 (≈ 9.17 µM) | 4 (≈ 4.59 µM) | Active | Toxic | 0.8 |  | Ratio (Streptococcus pyogenes [18]): 8; Ratio [19]: 4; Ratio (Staphylococcus aureus [20]): 16; Ratio (Streptococcus pyogenes [21]): > 16; Ratio (Staphylococcus aureus [22]): > 16
3 | CCCCCCSC[C@H]1O[C@H](O[C@H]2[C@H](O[C@@H]3O[C@H](CSCCCCCC)[C@@H](O[C@H]4O[C@@H](CN)[C@@H](O)[C@H](O)[C@H]4N)[C@H]3O)[C@@H](O)[C@H](N)C[C@@H]2N)[C@H](N)[C@@H](O)[C@@H]1O |  | 3.4 | 4 (≈ 4.9 µM) | 8 (≈ 9.8 µM) | 8 (≈ 9.8 µM) | 8 (≈ 9.8 µM) | 8 (≈ 9.8 µM) | 4 (≈ 4.9 µM) | 8 (≈ 9.8 µM) | 16 (≈ 19.6 µM) | 8 (≈ 9.8 µM) | 64 (≈ 78.4 µM) | 16 (≈ 19.6 µM) | 8 (≈ 9.8 µM) | > 64 | 32 (≈ 39.2 µM) |  | Toxic | 0 |  | 
4 | CCCCCCCSC[C@H]1O[C@H](O[C@H]2[C@H](O[C@@H]3O[C@H](CSCCCCCCC)[C@@H](O[C@H]4O[C@@H](CN)[C@@H](O)[C@H](O)[C@H]4N)[C@H]3O)[C@@H](O)[C@H](N)C[C@@H]2N)[C@H](N)[C@@H](O)[C@@H]1O | Toxic | 30.4 | 4 (≈ 4.74 µM) | 4 (≈ 4.74 µM) | 4 (≈ 4.74 µM) | 4 (≈ 4.74 µM) | 4 (≈ 4.74 µM) | 2 (≈ 2.37 µM) | 2 (≈ 2.37 µM) | 4 (≈ 4.74 µM) | 4 (≈ 4.74 µM) | 16 (≈ 19 µM) | 4 (≈ 4.74 µM) | 4 (≈ 4.74 µM) | 16 (≈ 19 µM) | 8 (≈ 9.48 µM) |  | Toxic | 0 | 3.6 | Ratio [26]: 2
5 | NC[C@@H]1O[C@H](O[C@H]2[C@@H](O)[C@H](O[C@@H]3[C@@H](O)[C@H](N)C[C@H](N)[C@H]3O[C@H]3O[C@H](CO)[C@@H](O)[C@H](O)[C@H]3N)O[C@@H]2CO)[C@H](N)[C@@H](O)[C@@H]1O [PAROMOMYCIN] |  |  | 16 (≈ 26 µM) | 64 (≈ 104 µM) | 64 (≈ 104 µM) | 64 (≈ 104 µM) | 32 (≈ 52 µM) | 32 (≈ 52 µM) | 64 (≈ 104 µM) | 64 (≈ 104 µM) | > 64 | 16 (≈ 26 µM) | > 64 | 2 (≈ 3.25 µM) | > 64 | > 64 | Active |  |  |  | 
6 | CCCCCCCCCCCCCCCCSC[C@H]1O[C@H](O[C@H]2[C@H](O[C@@H]3O[C@H](CO)[C@@H](O[C@H]4O[C@@H](CN)[C@@H](O)[C@H](O)[C@H]4N)[C@H]3O)[C@@H](O)[C@H](N)C[C@@H]2N)[C@H](N)[C@@H](O)[C@@H]1O |  |  | 8 (≈ 9.34 µM) | 32 (≈ 37.4 µM) | 8 (≈ 9.34 µM) | 32 (≈ 37.4 µM) | 64 (≈ 74.8 µM) | 32 (≈ 37.4 µM) | 16 (≈ 18.7 µM) | > 64 | 32 (≈ 37.4 µM) | 64 (≈ 74.8 µM) | 64 (≈ 74.8 µM) | 32 (≈ 37.4 µM) | 64 (≈ 74.8 µM) | 64 (≈ 74.8 µM) |  |  | 33.8 | 100 | 
